Here are results for one compound from ChEMBL document CHEMBL1156952, “Synthesis and biological evaluations of novel bendazac lysine analogues as potent anticataract agents” (Bioorg Med Chem Lett, 2010).

Data set [1] can be described thus: Anticataract activity against FeCl3/H2O2-induced cataract in rat lens assessed as extensive mature nuclear opacity at 0.5 mM treated 1 hr before FeCl3/H2O2 challenge measured after 24 hrs. In kind it is functional, Lens of camera-type eye. An outline of the steps: (§1)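 Isolated rat lenses were cultured in DMEM and challenged with FeCl3 (0.02%) plus H2O2 (0.5%). Compounds were added at 0.5 mM to the medium of transparent lenses, with a challenged, untreated control. Lenses were scored as the percentage at each opacification grade (−, +, ++, +++).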

The nature of data set [2]: Anticataract activity against FeCl3/H2O2-induced cataract in rabbit lens assessed as slight degree of opacificaion at 15 mM treated 1 hr before FeCl3/H2O2 challenge measured after 24 hrs. In kind it is functional, Oryctolagus cuniculus, Lens of camera-type eye.
The nature of data set [3]: Anticataract activity against FeCl3/H2O2-induced cataract in rabbit lens assessed as absence of opacificaion at 10 mM treated 1 hr before FeCl3/H2O2 challenge measured after 24 hrs. In kind it is functional, Oryctolagus cuniculus, Lens of camera-type eye.
Data set [4] in a line: Anticataract activity against FeCl3/H2O2-induced cataract in rat lens assessed as slight degree of opacificaion at 0.5 mM treated 1 hr before FeCl3/H2O2 challenge measured after 24 hrs. In kind it is functional, Lens of camera-type eye. An outline of the steps:
as §1

Data set [5] can be described thus: Anticataract activity against FeCl3/H2O2-induced cataract in rabbit lens assessed as absence of opacificaion at 5 mM treated 1 hr before FeCl3/H2O2 challenge measured after 24 hrs. In kind it is functional, Oryctolagus cuniculus, Lens of camera-type eye.
The nature of data set [6]: Anticataract activity against FeCl3/H2O2-induced cataract in rabbit lens assessed as slight degree of opacificaion at 0.5 mM treated 1 hr before FeCl3/H2O2 challenge measured after 24 hrs. In kind it is functional, Oryctolagus cuniculus, Lens of camera-type eye.
Data set [7] in a line: Anticataract activity against FeCl3/H2O2-induced cataract in rabbit lens assessed as middle degree of opacificaion at 10 mM treated 1 hr before FeCl3/H2O2 challenge measured after 24 hrs. In kind it is functional, Oryctolagus cuniculus, Lens of camera-type eye.
Data set [8] in a line: Anticataract activity against FeCl3/H2O2-induced cataract in rabbit lens assessed as slight degree of opacificaion at 5 mM treated 1 hr before FeCl3/H2O2 challenge measured after 24 hrs. In kind it is functional, Oryctolagus cuniculus, Lens of camera-type eye.
Data set [9] can be described thus: Anticataract activity against FeCl3/H2O2-induced cataract in rabbit lens assessed as slight degree of opacificaion at 10 mM treated 1 hr before FeCl3/H2O2 challenge measured after 24 hrs. In kind it is functional, Oryctolagus cuniculus, Lens of camera-type eye.
Data set [10] can be described thus: Anticataract activity against FeCl3/H2O2-induced cataract in rabbit lens assessed as extensive mature nuclear opacity at 5 mM treated 1 hr before FeCl3/H2O2 challenge measured after 24 hrs. In kind it is functional, Oryctolagus cuniculus, Lens of camera-type eye.
A short description of data set [11]: Anticataract activity against FeCl3/H2O2-induced cataract in rabbit lens assessed as extensive mature nuclear opacity at 10 mM treated 1 hr before FeCl3/H2O2 challenge measured after 24 hrs. In kind it is functional, Oryctolagus cuniculus, Lens of camera-type eye.
A short description of data set [12]: Anticataract activity against FeCl3/H2O2-induced cataract in rabbit lens assessed as absence of opacificaion at 15 mM treated 1 hr before FeCl3/H2O2 challenge measured after 24 hrs. In kind it is functional, Oryctolagus cuniculus, Lens of camera-type eye.
The nature of data set [13]: Aqueous solubility of the compound. In kind it is physicochemical. Particulars: water (aqueous).
Data set [14] is described as follows: Anticataract activity against FeCl3/H2O2-induced cataract in rabbit lens assessed as middle degree of opacificaion at 0.5 mM treated 1 hr before FeCl3/H2O2 challenge measured after 24 hrs. In kind it is functional, Oryctolagus cuniculus, Lens of camera-type eye.
Data set [15] can be described thus: Anticataract activity against FeCl3/H2O2-induced cataract in rat lens assessed as middle degree of opacificaion at 0.5 mM treated 1 hr before FeCl3/H2O2 challenge measured after 24 hrs. In kind it is functional, Lens of camera-type eye. In outline:
as §1

Data set [16] in a line: Anticataract activity against FeCl3/H2O2-induced cataract in rabbit lens assessed as extensive mature nuclear opacity at 0.5 mM treated 1 hr before FeCl3/H2O2 challenge measured after 24 hrs. In kind it is functional, Oryctolagus cuniculus, Lens of camera-type eye.
Data set [17] is described as follows: Anticataract activity against FeCl3/H2O2-induced cataract in rat lens assessed as absence of opacificaion at 0.5 mM treated 1 hr before FeCl3/H2O2 challenge measured after 24 hrs. In kind it is functional, Lens of camera-type eye. In outline:
as §1

The nature of data set [18]: Anticataract activity against FeCl3/H2O2-induced cataract in rabbit lens assessed as middle degree of opacificaion at 5 mM treated 1 hr before FeCl3/H2O2 challenge measured after 24 hrs. In kind it is functional, Oryctolagus cuniculus, Lens of camera-type eye.
Data set [19] can be described thus: Anticataract activity against FeCl3/H2O2-induced cataract in rabbit lens assessed as extensive mature nuclear opacity at 15 mM treated 1 hr before FeCl3/H2O2 challenge measured after 24 hrs. In kind it is functional, Oryctolagus cuniculus, Lens of camera-type eye.
Data set [20] in a line: Anticataract activity against FeCl3/H2O2-induced cataract in rabbit lens assessed as middle degree of opacificaion at 15 mM treated 1 hr before FeCl3/H2O2 challenge measured after 24 hrs. In kind it is functional, Oryctolagus cuniculus, Lens of camera-type eye.
A short description of data set [21]: Anticataract activity against FeCl3/H2O2-induced cataract in rabbit lens assessed as absence of opacificaion at 0.5 mM treated 1 hr before FeCl3/H2O2 challenge measured after 24 hrs. In kind it is functional, Oryctolagus cuniculus, Lens of camera-type eye.

Each structure is given as a SMILES string.

With `N[C@@H](Cc1c[nH]cn1)C(=O)O.O=C(O)C(Oc1nn(Cc2ccccc2)c2ccccc12)C(=O)O`, the Activity in [1] is listed as 0%; in [2], 0%; in data set [3], 90%; in data set [4], 85%; in [5], 30%; in data set [6], 65%. The Activity in data set [7] is recorded as 0%; in data set [8], 70%; in data set [9], 10%; in data set [10], 0%; in data set [11], 0%; in [12], 100%. Further, the Activity in data set [14] is on record as 35%; in [15] it was 15%; in data set [16] it was 0%; in [17], 0%; in data set [18] it was 0%; in data set [19] it was 0%. Besides, the Activity in data set [20] and in [21] was 0% each time. This compound also gave a solubility in [13] of 180 mg/mL.
